Measurements reported in ChEMBL document CHEMBL3132813, “Exploring novel strategies for AIDS protozoal pathogens: α-helix mimetics targeting a key allosteric protein-protein interaction in C. hominis TS-DHFR” (Medchemcomm, 2013).

Tests used:
[1] = target: T1, Dihydrofolate reductase (Homo sapiens, UniProt P00374); assay: Inhibition of human DHFR
T1 sequence (P00374 whole entry): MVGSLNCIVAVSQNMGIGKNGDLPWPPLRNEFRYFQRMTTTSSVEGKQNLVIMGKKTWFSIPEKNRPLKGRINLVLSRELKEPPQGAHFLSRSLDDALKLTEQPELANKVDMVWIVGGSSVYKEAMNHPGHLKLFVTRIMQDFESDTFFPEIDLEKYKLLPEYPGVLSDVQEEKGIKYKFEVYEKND
Summary of the method: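 Steady-state spectrophotometric assay at 340 nm, run separately for DHFR and TS reactions. Compound preincubated 30 min with enzyme and substrates before starting the reaction. Identical enzyme and ligand concentrations for all targets. DMSO-matched blank; rates normalized to it. IC50 as mean ± standard deviation.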

[2] = Inhibition of DHFR activity of Cryptosporidium hominis thymidylate synthase-dihydrofolate reductase beta face mutant by steady state kinetic assay
Summary of the method: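 Recombinant bifunctional TS–DHFR, Beta Face crossover-helix mutant, expressed in E. coli BL21. DHFR reaction was followed spectroscopically at 340 nm under steady-state conditions. Helix mimetic was added from a DMSO stock and preincubated with enzyme and substrates for 30 minutes before the reaction was started. Rates were normalized to a matched DMSO blank and fit as dose–response to give the IC50, reported as mean ± SD.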

[3] = test system: Cryptosporidium hominis; assay: Inhibition of DHFR activity of Cryptosporidium hominis thymidylate synthase-dihydrofolate reductase beta face mutant by steady state kinetic assay relative wild type TS-DHFR
Summary of the method: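 Bifunctional TS–DHFR enzymes (wild type and crossover-helix mutants) were over-expressed in E. coli BL21 and purified. DHFR activity was followed at 340 nm by steady-state spectroscopy. Enzyme and substrates were preincubated with mimetic for 30 min before starting the reaction. Rates were normalized to a matched DMSO blank. Enzyme and ligand concentrations were the same for each target, and IC50 was given as mean ± SD.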

`CC(C)CN(C(=O)Nc1ccc(CCC(=O)O)cc1Cc1ccccc1)C(=O)c1ccc(OCC(=O)O)c(Cc2ccccc2)c1` showed an IC50 [1] greater than 1000 µM, an IC50 [2] of 18 µM and a Ratio IC50 [3] of 10.
